In ChEMBL document CHEMBL5113395, “Azetidin-2-one-based small molecules as dual hHDAC6/HDAC8 inhibitors: Investigation of their mechanism of action and impact of dual inhibition profile on cell viability” (Eur J Med Chem, 2022):
The source made the active and inactive calls. The calls are words filed in the database; no cut-off is given here.

Legend:
Homo sapiens [1] = organism: Homo sapiens; assay: Selectivity index, ratio of IC50 for inhibition of recombinant human full length C-terminal FLAG/His-tagged HDAC1 expressed in Sf9 insect cells to IC50 for inhibition recombinant human HDAC8
Method in brief: (§1)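 HDAC1 and HDAC6 IC50 values from the ZMAL fluorogenic assay: 37 °C for 90 min, then trypsin/TSA development, read at ex 390/em 460 nm. HDAC8 IC50 from the kit enzyme (0.45 U/reaction), 0.5% DMSO, 15 min preincubation with compound, 50 μM Fluor de Lys substrate, 1 h at 30 °C. HDAC8 reaction quenched with TSA (2 μM) in developer, 1 h, read at ex 370/em 450 nm, IC50 by nonlinear regression. Ratio of IC50s.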

Homo sapiens [2] = organism: Homo sapiens; assay: Selectivity index, ratio of IC50 for inhibition of recombinant human full length C-terminal FLAG/His-tagged HDAC1 expressed in Sf9 insect cells to IC50 for inhibition of recombinant human full length N-terminal GST-tagged HDAC6 expressed in Sf9 cells
Method in brief: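 Human recombinant HDAC1 or HDAC6 in Tris-HCl pH 8.0 buffer (NaCl, KCl, MgCl2, 1 mg/mL BSA). Incubated with inhibitor dilutions in DMSO and fluorogenic ZMAL substrate (126 μM) at 37 °C for 90 min. Stopped with trichostatin A/trypsin, 30 min at 37 °C. Fluorescence read at ex 390/em 460 nm. IC50 from at least three determinations; ratio HDAC1/HDAC6 IC50.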

[3] = target: T1, Polyamine deacetylase HDAC10 (Homo sapiens, UniProt Q969S8); assay: Inhibition of recombinant human N-terminal FLAG tagged HDAC10 expressed in baculovirus infected Sf9 insect cells using fluorogenic substrate measured after 30 mins by fluorescence plate reader analysis
T1 sequence (Q969S8 whole entry): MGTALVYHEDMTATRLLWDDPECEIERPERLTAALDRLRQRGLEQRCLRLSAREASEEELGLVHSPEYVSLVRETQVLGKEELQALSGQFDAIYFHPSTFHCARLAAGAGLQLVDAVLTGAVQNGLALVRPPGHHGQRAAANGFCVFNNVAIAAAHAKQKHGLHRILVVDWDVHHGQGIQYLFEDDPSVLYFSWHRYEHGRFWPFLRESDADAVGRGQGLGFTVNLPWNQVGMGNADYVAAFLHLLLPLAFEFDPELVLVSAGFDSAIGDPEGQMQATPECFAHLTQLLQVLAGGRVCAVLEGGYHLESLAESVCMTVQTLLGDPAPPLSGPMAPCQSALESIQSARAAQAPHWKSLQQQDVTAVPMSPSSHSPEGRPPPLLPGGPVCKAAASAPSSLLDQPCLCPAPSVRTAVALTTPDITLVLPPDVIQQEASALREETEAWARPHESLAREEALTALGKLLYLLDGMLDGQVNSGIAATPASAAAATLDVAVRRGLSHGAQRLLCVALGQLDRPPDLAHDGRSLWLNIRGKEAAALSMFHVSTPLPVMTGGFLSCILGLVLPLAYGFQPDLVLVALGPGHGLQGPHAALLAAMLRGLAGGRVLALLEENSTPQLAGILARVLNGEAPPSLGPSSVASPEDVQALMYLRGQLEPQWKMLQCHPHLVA

[4] = target: T2, Histone deacetylase 8 (Homo sapiens) (UniProt Q9BY41); assay: Inhibition of HDAC8 in human HCT-116 cells assessed as increase in acetylation level of SMC3 at 10 uM measured after 24 hrs by Western blot analysis; assay type: cell-based
T2 sequence (whole entry): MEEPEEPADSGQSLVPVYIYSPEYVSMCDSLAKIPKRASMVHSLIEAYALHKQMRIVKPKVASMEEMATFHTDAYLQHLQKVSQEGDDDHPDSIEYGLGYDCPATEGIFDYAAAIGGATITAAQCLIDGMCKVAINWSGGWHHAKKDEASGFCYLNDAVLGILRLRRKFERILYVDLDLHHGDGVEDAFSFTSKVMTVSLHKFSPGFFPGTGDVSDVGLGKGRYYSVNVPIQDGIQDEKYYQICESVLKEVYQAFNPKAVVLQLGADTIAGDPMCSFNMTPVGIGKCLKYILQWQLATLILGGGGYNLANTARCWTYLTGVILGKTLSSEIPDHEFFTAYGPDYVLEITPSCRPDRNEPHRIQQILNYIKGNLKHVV
Method in brief: (§2)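 HCT116 or U937 cells were treated at 10 µM for 24–48 h and lysed in NP40 buffer with protease/phosphatase inhibitors. 50 µg protein was resolved by SDS-PAGE and probed with anti-acetyl-SMC3 (Lys105/106, 1:1000), normalized to GAPDH (1:3000). PCI served as positive control, and band intensities were semi-quantified by densitometry.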

Histone deacetylase 1 = Histone deacetylase 1 (Homo sapiens, UniProt Q13547); assay: Inhibition of recombinant human full length C-terminal FLAG/His-tagged HDAC1 expressed in Sf9 insect cells using ZMAL (Z-(Ac)Lys-AMC as substrate measured after 90 mins by fluorescence plate reader analysis
Sequence of Histone deacetylase 1 (Q13547 whole entry): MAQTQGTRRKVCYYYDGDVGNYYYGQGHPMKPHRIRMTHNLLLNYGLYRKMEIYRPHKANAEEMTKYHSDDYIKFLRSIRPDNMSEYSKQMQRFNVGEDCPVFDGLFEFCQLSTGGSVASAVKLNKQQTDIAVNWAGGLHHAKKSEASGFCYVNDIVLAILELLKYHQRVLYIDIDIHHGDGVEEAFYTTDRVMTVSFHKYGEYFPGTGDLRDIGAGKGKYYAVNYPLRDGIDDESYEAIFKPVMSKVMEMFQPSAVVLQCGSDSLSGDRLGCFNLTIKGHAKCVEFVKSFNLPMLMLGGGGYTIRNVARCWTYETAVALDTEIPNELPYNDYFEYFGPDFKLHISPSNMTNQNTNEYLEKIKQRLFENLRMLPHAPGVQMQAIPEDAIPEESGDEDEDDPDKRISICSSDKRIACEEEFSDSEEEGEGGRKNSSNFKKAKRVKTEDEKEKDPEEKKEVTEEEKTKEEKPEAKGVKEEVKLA

HCT-116 = assay: Antiproliferation activity against human HCT-116 cells assessed as reduction in cell viability at 5 to 50 uM measured after 48 hrs by MTT assay; assay type: functional, cell-based; conditions: dose 5-50 µM
Method in brief: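 HCT116 cells in DMEM with 10% heat-inactivated FBS were seeded at 3×10^4 cells/well and treated in triplicate at 1, 5, 10 and 50 µM for 24 and 48 h. MTT at 0.5 mg/mL was added for 3 h, formazan was dissolved in DMSO, and absorbance was read at 570 nm.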

[5] = Cytotoxicity against mouse NIH3T3 cells assessed as inhibition of cell growth by neutral red uptake assay
U-937 = assay: Antiproliferation activity against human U-937 cells assessed as reduction in cell viability at 5 to 50 uM measured after 48 hrs by CCK-8 assay; assay type: functional, cell-based; conditions: dose 5-50 µM
Method in brief: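 U937 cells were exposed in triplicate to 1, 5, 10 and 50 µM for 24 and 48 h. CCK-8 (WST-8) reagent was then added, with 3 h further incubation at 37 °C, and absorbance was read at 450 nm to give viability.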

[6] = target: T2, Histone deacetylase 8 (Homo sapiens); assay: Inhibition of HDAC8 in human U-937 cells assessed as increase in acetylation level of SMC3 at 10 uM measured after 48 hrs by Western blot analysis; assay type: cell-based; method in brief: as §2
Homo sapiens [7] = organism: Homo sapiens; assay: Selectivity index, ratio of IC50 for inhibition of recombinant human full length N-terminal GST-tagged HDAC6 expressed in Sf9 cells to IC50 for inhibition of recombinant human HDAC8; method in brief: as §1

Row | Compound | Ratio IC50 (Homo sapiens [1]) | Ratio IC50 (Homo sapiens [2]) | IC50 [3] | inhibition [4] | IC50 (Histone deacetylase 1) | Activity (HCT-116) | CC50 [5] | Activity (U-937) | inhibition [6] | Ratio IC50 (Homo sapiens [7])
1 | O=C(NO)c1ccc(CNC(=O)N2CCC(N3C(=O)[C@H](c4ccccc4)[C@H]3c3ccccc3)CC2)cc1 (racemic) | 100 | 200 | 6.6 µM | Active | 4.2 µM | Active | 101 µM | Active | Active | 2
2 | O=C(NO)c1ccc(CNC(=O)N2CCC(N3CC(c4ccccc4)(c4ccccc4)C3=O)CC2)cc1 | 43 | 1260 | 6.5 µM | Active | 4.3 µM | Active | 40 µM | Active | Active | 29
3 | O=C(NO)c1ccc(CC(=O)N2CCC(N3CC(c4ccccc4)(c4ccccc4)C3=O)CC2)cc1 | 86 | 106 | 5.1 µM | Active | 9.7 µM | Active | 48 µM | Active | Active | 1
